The target in series [1] is T1, 11-beta-hydroxysteroid dehydrogenase 1 (Homo sapiens, UniProt P28845). Kind of series: Inhibition of human recombinant 11beta-HSD1 expressed in Escherichia coli assessed as cortisol level after 150 mins by HTRF assay.
Target sequence in this assay (P28845 whole entry): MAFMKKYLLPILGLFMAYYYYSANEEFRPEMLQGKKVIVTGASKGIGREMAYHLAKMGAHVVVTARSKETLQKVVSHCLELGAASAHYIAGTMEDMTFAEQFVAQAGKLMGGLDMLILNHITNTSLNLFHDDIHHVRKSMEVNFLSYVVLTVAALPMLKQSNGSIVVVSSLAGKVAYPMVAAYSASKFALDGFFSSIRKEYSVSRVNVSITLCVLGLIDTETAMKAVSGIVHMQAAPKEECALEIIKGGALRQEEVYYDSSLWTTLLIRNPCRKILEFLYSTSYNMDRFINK
Series [2] deals with T1, 11-beta-hydroxysteroid dehydrogenase 1. As to conditions: at 1 µM.
Target sequence in this assay (P28845 whole entry, looked up): as the sequence (P28845 whole entry) above
Series [3] deals with T2, 11-beta-hydroxysteroid dehydrogenase 1 (Mus musculus, UniProt P50172). Kind of series: Inhibition of 11beta-HSD1 in mouse liver microsome. In a few lines:
(§1)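 Liver microsome fractions (2.5 µg) used as the enzyme source. Run in 30 mM Hepes pH 7.4 with 1 mM EDTA, 1 mM G-6P and cortisone/NADPH (200 nM/200 µM). Incubated 150 min at 37 °C, stopped with 18β-glycyrrhetinic acid, cortisol read by HTRF.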
(Liver microsomes are a subcellular fraction often used to study metabolism.)

For series [4], the target named is 11-beta-hydroxysteroid dehydrogenase 1 (Rattus norvegicus, UniProt P16232). Kind of series: Inhibition of 11beta-HSD1 in rat liver microsome. It is filed as microsomes. The method, boiled down:
as §1

The target in series [5] is T2, 11-beta-hydroxysteroid dehydrogenase 1. Kind of series: Inhibition of 11beta-HSD1 in mouse 3T3L1 cells assessed as cortisol level by HTRF assay. It is filed as cell-based, 3T3-L1. The method, boiled down:
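3T3L1 cells differentiated 5 days into adipocytes, then cultured 4 days before 150 min exposure to compound (10^-5–10^-7 M). Cortisol in the culture supernatant is measured by HTRF to give 11β-HSD1 activity.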
For orientation: In TR-FRET formats the signal depends on donor and acceptor labels being close together.

Series [6] addresses T3, 11-beta-hydroxysteroid dehydrogenase type 2 (Homo sapiens, UniProt P80365).
T3 sequence (P80365 whole entry): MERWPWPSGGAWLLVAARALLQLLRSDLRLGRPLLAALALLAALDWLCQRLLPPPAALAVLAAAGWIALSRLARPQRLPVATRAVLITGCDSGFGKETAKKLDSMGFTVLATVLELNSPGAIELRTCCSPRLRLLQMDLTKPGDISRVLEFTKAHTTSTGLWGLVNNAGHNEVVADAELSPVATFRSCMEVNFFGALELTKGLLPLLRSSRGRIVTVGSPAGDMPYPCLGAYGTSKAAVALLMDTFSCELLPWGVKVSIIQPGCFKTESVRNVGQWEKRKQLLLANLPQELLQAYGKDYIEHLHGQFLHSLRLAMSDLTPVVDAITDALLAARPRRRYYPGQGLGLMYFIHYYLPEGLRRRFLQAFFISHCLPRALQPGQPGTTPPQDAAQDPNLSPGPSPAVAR
Put plainly: Inhibition of human recombinant 11beta-HSD2 expressed in Escherichia coli assessed as cortisol level after 60 mins by HTRF assay. In a few lines:
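Enzyme is recombinant human 11β-HSD2 (E. coli-expressed) in 50 mM Tris pH 7.8 with 1 mM MgCl2 and 0.5 mM NAD. Reaction starts with 20 nM cortisol, runs at room temperature, and is stopped with carbenoxolone 10 µM. Cortisol is quantified by HTRF.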

A short description of series [7]: Solubility in water. It is filed as physicochemical.
Series [8] in a line: Half life in rat plasma at 0.2 mg/kg, iv and 0.5 mg/kg, po. It is filed as ADME, organism-based. The method, boiled down:
(§2)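 Male rats given a low-dose cassette (cocktail): 0.2 mg/kg i.v. and 0.5 mg/kg p.o.; plasma PK parameters are means of 3 rats. Unchanged drug recovered in faeces collected 0–24 h after each route.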

Series [9] is described as follows: Bioavailability in rat at 0.2 mg/kg, iv and 0.5 mg/kg, po. It is filed as ADME, organism-based. As to conditions: in vivo. In a few lines: as §2
Series [10] can be described thus: Volume of distribution at steady state in rat at 0.2 mg/kg, iv and 0.5 mg/kg, po. It is filed as ADME, organism-based. As to conditions: in vivo, read-out: Vdss. The method, boiled down: as §2
Series [11] can be described thus: Drug absorption in rat assessed as recovery of unchanged drug in feces at 0.2 mg/kg, iv after 24 hrs. It is filed as ADME, organism-based. The arrangement: dose 0.2 mg/kg, route intravenous. As to conditions: faeces, read-out: Drug uptake. In a few lines:
as §2

Series [12] is described as follows: Drug absorption in rat assessed as recovery of unchanged drug in feces at 0.5 mg/kg, po after 24 hrs. It is filed as ADME, organism-based. Details: dose 0.5 mg/kg, route oral. Conditions: faeces, read-out: Drug uptake. In a few lines: as §2
Series [13] can be described thus: Protein binding in human serum. It is filed as ADME, cell-free. Conditions: read-out: PB (converted).
Series [14] can be described thus: Clearance in rat at 0.2 mg/kg, iv and 0.5 mg/kg, po. It is filed as ADME, organism-based. Conditions: in vivo. The method, boiled down: as §2
In series [15] the target is T1, 11-beta-hydroxysteroid dehydrogenase 1. Kind of series: Inhibition of human 11beta-HSD1.
Target sequence in this assay (P28845 whole entry): as the sequence (P28845 whole entry) above

Molecules are shown by their SMILES. ≈ marks a conversion by molar mass, not a printed value.

T2 sequence (P50172 whole entry): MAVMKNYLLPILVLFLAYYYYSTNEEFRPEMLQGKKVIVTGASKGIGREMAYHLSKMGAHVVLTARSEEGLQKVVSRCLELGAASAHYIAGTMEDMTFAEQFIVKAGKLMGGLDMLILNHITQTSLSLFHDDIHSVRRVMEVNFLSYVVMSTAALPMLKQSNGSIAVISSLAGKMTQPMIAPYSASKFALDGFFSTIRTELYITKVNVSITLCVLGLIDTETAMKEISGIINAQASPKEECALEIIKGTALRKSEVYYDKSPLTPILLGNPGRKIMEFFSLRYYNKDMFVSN
11-beta-hydroxysteroid dehydrogenase 1 (Rattus norvegicus, UniProt P16232), sequence (P16232 whole entry): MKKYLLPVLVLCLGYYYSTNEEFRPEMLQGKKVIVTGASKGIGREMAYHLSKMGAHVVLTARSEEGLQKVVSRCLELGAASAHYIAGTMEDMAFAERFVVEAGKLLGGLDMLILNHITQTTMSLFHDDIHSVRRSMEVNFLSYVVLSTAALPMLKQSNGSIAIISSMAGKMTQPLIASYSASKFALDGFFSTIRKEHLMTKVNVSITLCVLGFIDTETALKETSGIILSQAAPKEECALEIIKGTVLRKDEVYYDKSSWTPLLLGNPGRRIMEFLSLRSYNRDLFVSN

As for `CC(C)(CC(=O)NC1CC1)CC(=O)N[C@H]1C2CC3CC1C[C@@](O)(C3)C2`, the 50% inhibitory concentration (IC50) (as a rule, the midpoint of a concentration-inhibition curve) in series [1] stood at 0.55 µM.
The same measure, in the same setting: the figure for `O=C(CCCC(=O)NC1C2CC3CC(C2)CC1C3)NC1CC1` (stereo unspecified) is > 1 µM; for `CC(C)(CC(=O)NC1CC1)CC(=O)N[C@H]1C2CC3CC1C[C@](C(=O)O)(C3)C2` it is > 1 µM.
With `CN1CCN(C(=O)CC2(CC(=O)O)CCCC2)CC1`, in [2], the inhibition – broadly, how much of the control response was suppressed – was 0%.
`CC(C)(CC(=O)NC1CC1)CC(=O)N[C@H]1C2CC3CC1C[C@](O)(C3)C2`: the 50% inhibitory concentration (IC50) in series [1] is 0.008 µM; in series [3], 0.088 µM; in [4], 0.98 µM; in series [5], < 0.1 µM; in [6] it was > 10 µM. In series [7], the concentration in solution (solubility) was 597 µg/mL (≈ 1710 µM). Moreover, the half-life – broadly, how long it takes for the measured level to halve – in series [8] is 72 min. Besides, the bioavailability (commonly dose-corrected exposure relative to a reference, in per cent) in series [9] came out at 30%. In addition, the Vd in [10] was 2.7 L/kg. In addition, the dose excreted at 24 h came to 20% in series [11] and 22% in series [12]. The fraction unbound in series [13] is 0.6. For the same compound, the clearance in [14] was 30 mL/min/kg.
With `CC(C)(CC(=O)NC1CC1)CC(=O)N[C@H]1C2CC3CC1C[C@](C(N)=O)(C3)C2`, the concentration for half-maximal inhibition (IC50) is 0.008 µM in [1]; 0.01 µM in series [3]; 0.031 µM in series [4]; < 1 µM in series [5]; > 10 µM in series [6]. In addition, the solubility – broadly, the dissolved amount per volume that the medium holds – in [7] is 491 µg/mL (≈ 1310 µM). In addition, the half-life in [8] was 36 min. The same compound yielded a bioavailability in [9] of 10%. Also, in [10], the Vd amounted to 3.1 L/kg. Besides, the dose excreted at 24 h is 24% in [11] and 50% in series [12]. In [13], the fraction unbound was > 0.8. In addition, the clearance in series [14] was 55 mL/min/kg.
In the case of `O=C(O)CC1(CC(=O)NCc2ccc(F)cc2Cl)CCCC1`, in series [15], half-maximal inhibition (IC50) required 1.2 µM.

The values are drawn from ChEMBL document CHEMBL1151906, “Discovery and structure-activity relationships of pentanedioic acid diamides as potent inhibitors of 11beta-hydroxysteroid dehydrogenase type I” (Bioorg Med Chem Lett, 2009).
